This is a sample that favours compounds with a hit; in the whole collection about 3% have one here.
SENP8 block-1 = inhibitors of human SENP8 protease; Q96LD8; inhibition, % at 10 µM; 1.2% of 330,000 active; AID 2540; purified SENP8, Z-RLRGG-aminoluciferin cleavage, luminescence; in the data active means inhibition above about 50%
Apaf1 inhib = inhibitors of human Apaf-1 apoptosome | O14727 | reconstituted apoptosome caspase-3 activity, DEVD-Rh110 fluorescence | inhibition, % at 20 µM | 0.71% of 330,000 active | AID 489030; active means inhibition of at least 40% at 20 µM
Target sequence (O14727 whole entry, looked up): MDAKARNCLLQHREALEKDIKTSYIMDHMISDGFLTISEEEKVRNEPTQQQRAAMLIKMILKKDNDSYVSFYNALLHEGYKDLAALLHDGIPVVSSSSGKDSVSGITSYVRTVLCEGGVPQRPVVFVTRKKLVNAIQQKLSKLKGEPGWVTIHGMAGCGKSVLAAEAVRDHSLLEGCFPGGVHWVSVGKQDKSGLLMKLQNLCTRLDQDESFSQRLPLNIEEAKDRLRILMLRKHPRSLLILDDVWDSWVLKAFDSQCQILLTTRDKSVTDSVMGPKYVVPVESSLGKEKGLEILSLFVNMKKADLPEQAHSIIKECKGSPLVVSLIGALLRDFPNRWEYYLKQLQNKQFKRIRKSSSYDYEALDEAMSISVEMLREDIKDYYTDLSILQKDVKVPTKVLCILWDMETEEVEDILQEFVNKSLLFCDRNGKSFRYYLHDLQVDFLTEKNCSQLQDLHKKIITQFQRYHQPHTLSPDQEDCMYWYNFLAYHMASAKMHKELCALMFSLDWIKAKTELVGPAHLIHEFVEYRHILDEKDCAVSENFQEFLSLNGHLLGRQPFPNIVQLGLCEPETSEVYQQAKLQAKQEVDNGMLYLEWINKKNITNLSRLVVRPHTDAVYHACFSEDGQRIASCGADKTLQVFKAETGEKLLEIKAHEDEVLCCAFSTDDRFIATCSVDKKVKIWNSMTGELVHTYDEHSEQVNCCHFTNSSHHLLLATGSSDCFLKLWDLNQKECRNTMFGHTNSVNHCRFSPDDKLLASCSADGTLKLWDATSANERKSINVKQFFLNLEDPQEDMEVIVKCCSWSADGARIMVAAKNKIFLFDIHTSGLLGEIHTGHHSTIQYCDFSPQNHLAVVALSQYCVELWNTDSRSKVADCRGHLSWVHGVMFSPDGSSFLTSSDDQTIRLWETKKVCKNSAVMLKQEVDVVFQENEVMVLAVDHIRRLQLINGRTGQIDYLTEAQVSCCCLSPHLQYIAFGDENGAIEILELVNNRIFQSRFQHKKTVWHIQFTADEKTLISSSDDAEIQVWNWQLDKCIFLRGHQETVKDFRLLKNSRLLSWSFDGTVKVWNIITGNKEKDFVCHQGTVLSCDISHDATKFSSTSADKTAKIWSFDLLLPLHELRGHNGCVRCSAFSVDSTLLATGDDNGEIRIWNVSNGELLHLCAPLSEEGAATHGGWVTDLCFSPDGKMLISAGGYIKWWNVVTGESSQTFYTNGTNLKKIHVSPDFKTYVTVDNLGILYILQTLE
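System: Apoptosome proteins | Medium: Hepes pH 7.5 with detergent and BSA | Also added: Cytochrome c trigger plus (Z-DEVD)2-Rh110 caspase-3 substrate | Incubation: 30 min compound preincubation, 50 min activation, room temperature | Detection: Rhodamine 110 fluorescence at Ex 480/Em 540 nm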
SENP8 block-2 = SENP8 (human) protease inhibition. inhibition, % at 20 µM. 0.64% of 360,000 active. recombinant SENP8, Nedd8 substrate fluorescence. AID 602440. Q96LD8; in the data active means inhibition mostly above about 40%, no sharp cut-off; inactive means mostly below about 27%
SENP7 inh = SENP7 protease inhibition. inhibition, % at 5 µM. AID 434973. Q9BQF6. 1.5% of 330,000 active. recombinant SENP7, Z-RLRGG-aminoluciferin luminescence, 40 min;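 active means inhibition above about 50% at the single test dose, limit read from the data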
SENP6 inh = blocks the human protease SENP6; Recombinant SENP6 catalytic domain, aminoluciferin luminescence; inhibition, % at 10 µM; 1.8% of 330,000 active; AID 2599;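 active means inhibition above about 50% at the single tested dose, limit read from the data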
UBC13 inh = human UBC13 polyubiquitination inhibition | UBC13 polyubiquitin chain formation, TR-FRET | inhibition, % at 20 µM | 0.47% of 330,000 active; in the data active means inhibition above about 45%, passing the limit was not always enough
SENP8 conf = human SENP8 inhibition, confirmed. shares compounds with SENP7 inh. Recombinant SENP8, Z-RLRGG-aminoluciferin luminescence, 60 min. inhibition, % at 12.5 µM. 40% of 6,200 active. AID 488912;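 active means mean inhibition across replicates above about 50%, limit read from the data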
SENP6 confirm = human SENP6 inhibition, confirmed; shares compounds with SENP7 inh; 58% of 6,200 active; recombinant SENP6, Z-RLRGG-aminoluciferin luminescence; AID 488915; inhibition, % at 12.5 µM
SENP7 confirm = confirmation of human SENP7 protease inhibitors | inhibition, % at 12.5 µM | shares compounds with SENP7 inh | 69% of 6,200 active | recombinant SENP7, Z-RLRGG-aminoluciferin luminescence, 40 min
Casp3 SENP sel = inhibits human caspase-3 in SENP selectivity test. shares compounds with SENP7 inh. purified caspase-3, Z-DEVD-aminoluciferin luminescence, 60 min. inhibition, % at 12.5 µM. 60% of 6,200 active;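 active means mean inhibition above about 50%, limit read from the data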
SENP luc ctr = interferes with luciferase luminescence in SENP counter-screen; shares compounds with SENP7 inh; Pre-incubated SENP8/Z-RLRGG-aminoluciferin, luciferase luminescence interference; inhibition, % at 12.5 µM; 39% of 6,200 active; AID 488919;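 active means mean inhibition above about 50% when retested at one dose, limit read from the data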
Large screens that a line does not name were inactive (follow-up assays come after a bar, where shown).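 How the source made its calls, unless noted: active means mean inhibition above about 50% in the one-dose retest (limit read from the data); inactive means the rest.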

Cc1ccc(NC(=O)c2nc[nH]c2C(=O)N[C@H](C)c2ccccc2)cc1	none
Cc1ccc(NC(=O)c2cc(C)n(-c3ccccc3)c2C)cc1	SENP8 block-1 67, SENP7 inh 72, SENP6 inh 86 | SENP8 conf 86 | SENP6 confirm 85 | SENP7 confirm 97 | Casp3 SENP sel 73 | SENP luc ctr inactive
N#Cc1ccc(C(=O)Nc2nnc(-c3ccccn3)o2)cc1	SENP8 block-1 51, SENP7 inh 58, SENP6 inh 69 | SENP8 conf 64 | SENP6 confirm 60 | SENP7 confirm 89 | Casp3 SENP sel 86 | SENP luc ctr 56
COc1ccc2cc3cc(C(=O)NC4CC4)sc3nc2c1	SENP8 block-1 71, SENP7 inh 85, SENP6 inh 90 | SENP8 conf inactive | SENP6 confirm 81 | SENP7 confirm 99 | Casp3 SENP sel 93 | SENP luc ctr inactive
Fc1ccc2cnc(-c3cccnc3)cc2c1	none
COc1ccc2nc(NC(=O)CSc3cn[nH]n3)sc2c1	SENP6 inh 50 | SENP8 conf inactive | SENP6 confirm inactive | SENP7 confirm 65 | Casp3 SENP sel 62 | SENP luc ctr 60
O=[N+]([O-])c1cccc(-c2nnc(-c3ccccc3)o2)c1	none
N/C(=N\OC(=O)c1cc([N+](=O)[O-])ccc1Cl)c1ccccn1	none
COc1cccc(CNC(=O)C2CCN(S(=O)(=O)c3ccc4c(c3)C(C)(C)C(=O)N4C)CC2)c1	none (no result: SENP8 block-1, Apaf1 inhib, SENP7 inh, SENP6 inh, UBC13 inh)
COC(=O)CCC(=O)OC1(C)C(=O)C2=CN(Cc3ccc(OC)cc3)C(c3ccc(OC)cc3)=CC2=C(Br)C1=O (centres undefined)	none
C=CCc1ccc(OCc2ccc(C(=O)O)o2)c(OC)c1	SENP8 block-1 64, SENP7 inh 63, SENP6 inh 79 | SENP8 conf 76 | SENP6 confirm 76 | SENP7 confirm 94 | Casp3 SENP sel inactive | SENP luc ctr 80
COc1cc(OC)cc(-c2cc3ccc(OC)cc3cn2)c1	SENP8 block-1 97, SENP7 inh 100, SENP6 inh 99 | SENP8 conf 100 | SENP6 confirm 101 | SENP7 confirm 104 | Casp3 SENP sel 99 | SENP luc ctr 98
N/C(=N\OC(=O)c1cccc([N+](=O)[O-])c1)c1ccccn1	SENP7 inh 61.0, SENP6 inh 50.2 | SENP8 conf inactive | SENP6 confirm inactive | SENP7 confirm 75.0 | Casp3 SENP sel 79.8 | SENP luc ctr inactive
COc1nc(NCCc2ccc(OC)c(OC)c2)nc(Nc2ccccc2)n1	none
COc1cccc(-c2nc(CS(=O)(=O)CC(=O)NCc3ccc4c(c3)OCO4)c(C)o2)c1	none
CCCn1c(=O)c(C(=O)OCC)c(O)c2cc(Br)ccc21	none
COc1ccc(/C=C/c2cc(C(=O)O)c3ccccc3n2)cc1	SENP8 block-1 69, SENP7 inh 55 | SENP8 conf inactive | SENP6 confirm inactive | SENP7 confirm inactive | Casp3 SENP sel inactive | SENP luc ctr inactive
Cc1ccc(C(=O)Nc2cccc(C(F)(F)F)c2)cc1NC(=O)c1c[nH]c2cc(C(F)(F)F)ccc2c1=O	none
Brc1ccc(-c2nc(-c3ccccc3)no2)o1	SENP8 block-1 85, SENP7 inh 92, SENP6 inh 90 | SENP8 conf inactive | SENP6 confirm 87 | SENP7 confirm 99 | Casp3 SENP sel 70 | SENP luc ctr inactive
CC(=O)Nc1cc(Cl)c(N=Cc2ccc(O)cc2O)cc1Cl	none
COc1ccc(NC(=S)N2CCCC2)c(OC)c1	none
N#Cc1ccc(C(=O)Nc2ccc3ccccc3c2)cc1	SENP7 inh 71.6 | SENP8 conf inactive | SENP6 confirm inactive | SENP7 confirm 81.3 | Casp3 SENP sel 58.8 | SENP luc ctr inactive
